Measured values reported in ChEMBL document CHEMBL4041479, “Piperlongumine (piplartine) and analogues: Antiproliferative microtubule-destabilising agents” (Eur J Med Chem, 2017).
Calls of active or inactive are those of the source. The calls are words filed in the database; no cut-off is given here.

Tests used:
[1] = test system: MCF7; experiment: Induction of reactive oxygen species generation in human MCF7 cells assessed as decrease in cell viability at 10 uM in presence of N-acetyl cysteine after 48 hrs by alamarBlue assay; format: functional, cell-based
Method in brief: (§1)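 MCF-7 cells were seeded at 2.5×10^4 cells/mL and left to adhere. They were pre-treated 1 h with N-acetyl cysteine (1 mM) or Trolox (100 μM), then exposed to test agents for 48 h. Viability was measured by alamarBlue fluorescence as % of ethanol vehicle control. Mean of three independent experiments.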

[2] = test system: MCF7; experiment: Induction of reactive oxygen species generation in human MCF7 cells assessed as decrease in cell viability at 1 to 10 uM in presence of N-acetyl cysteine after 48 hrs by alamarBlue assay; format: functional, cell-based
Method in brief: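 MCF-7 cells seeded at 2.5×10^4 cells/mL, left overnight to adhere. After 23 h, pre-treated 1 hr with NAC (1 mM; 100 mM stock in sterile water), then compound for 48 h at 37 °C in 5% CO₂. alamarBlue added 5 h before endpoint, fluorescence ex 544/em 590 nm, blank subtracted. Viability as % of ethanol vehicle control, mean of three independent experiments.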

[3] = species on record: Homo sapiens; experiment: Disruption of microtubule network in human MCF7 cells at 100 nM after 16 hrs by immunofluorescence analysis; format: cell-based
Method in brief: (§2)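 MCF-7 cells were seeded at 1×10^5 cells/mL on chamber slides and treated for 16 h (vehicle 1% ethanol). Cells were fixed 20 min in 4% paraformaldehyde, permeabilised in 0.5% Triton X-100 and blocked in 5% BSA/PBST. Staining used anti-α-tubulin–FITC (DM1A) for 2 h at rt, then Alexa Fluor 488 for 1 h, with DAPI counterstain. Imaging was by confocal microscopy; three independent experiments.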

[4] = species on record: Homo sapiens; experiment: Binding affinity to colchicine-binding site of beta tubulin in human MCF7 cells assessed as inhibition of formation of protein-N,N'-Ethylene-bis(iodoacetamide) adduct at 10 uM after 2 hrs by Western blot method; format: cell-based
Method in brief: (§3)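 MCF-7 or HT-29 cells were exposed to test agent or ethanol vehicle (0.1% v/v) for 2 h, with MCF-7 seeded at 1×10^6 cells/well overnight beforehand. Selected samples then received N,N'-ethylene-bis(iodoacetamide) for a further 1.5 h. Cells were washed in cold PBS, lysed in Laemmli buffer and run on SDS-PAGE. Three independent experiments.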

[5] = species on record: Homo sapiens; experiment: Binding affinity to colchicine-binding site of beta tubulin in human HT-29 cells assessed as inhibition of formation of protein-N,N'-Ethylene-bis(iodoacetamide) adduct at 10 uM after 2 hrs by Western blot method; format: cell-based; method in brief: as §3
[6] = test system: MCF7; experiment: Induction of reactive oxygen species generation in human MCF7 cells assessed as decrease in cell viability at 0.1 to 10 uM in presence of N-acetyl cysteine after 48 hrs by alamarBlue assay; format: functional, cell-based; method in brief: as §1
[7] = test system: MCF7; experiment: Induction of reactive oxygen species generation in human MCF7 cells assessed as decrease in cell viability at 100 nM in presence of N-acetyl cysteine after 48 hrs by alamarBlue assay; format: functional, cell-based; method in brief: as §1
[8] = test system: MCF7; experiment: Cell cycle arrest in human MCF7 cells assessed as G0/G1 phase accumulation at 10 uM after 24 hrs by propidium iodide staining based flow cytometry; format: functional
Method in brief: (§4)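 MCF-7 cells were seeded at 1×10^5 cells/mL and treated after 24 h with 5, 10 or 20 μM or 0.1% ethanol for 24 or 48 h. Cells were pooled, fixed in ice-cold 70% ethanol at −20 °C for 24 h, then stained with RNase A and propidium iodide for 30 min at 37 °C in the dark. Flow cytometry used FL-2, ≥10,000 gated cells, and sub-G1/G0G1/G2/M were scored by DNA content. Mean ± SEM of three; one-way ANOVA with Dunnett's test.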

[9] = test system: MCF7; experiment: Induction of apoptosis in human MCF7 cells assessed as downregulation of Bcl2 expression at 10 uM after 48 hrs by Western blot method; format: functional, cell-based
Method in brief: (§5)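 MCF-7 cells were seeded at 5×10^5 cells/flask and exposed to 10 μM, vehicle (0.1% ethanol) or no treatment for 48 or 72 h. Cells were lysed in RIPA buffer with protease/phosphatase inhibitors, and equal protein (by BCA) was run on 12% SDS-PAGE. Blots were probed overnight at 4 °C for Bcl-2 (1:500) or Mcl-1 (1:1000), with GAPDH as loading control and ECL detection. Three independent experiments.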

[10] = test system: MCF7; experiment: Antiproliferative activity in human MCF7 cells assessed as cell viability after 48 hrs by alamarBlue assay; format: functional, cell-based; details: MCF7, 48 h
Method in brief: (§6)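 Cells were seeded at 2.5×10^4 cells/mL and treated after 24 h with vehicle (0.1% v/v ethanol) or a dose range (0.1–20 μM) for 48 h at 37 °C in 5% CO2. Media-only blanks were subtracted, and viability is given as % of vehicle. Sextuplicate wells, three independent experiments.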

[11] = test system: Jurkat; experiment: Antiproliferative activity in human Jurkat cells assessed as cell viability after 48 hrs by alamarBlue assay; format: functional, cell-based
Method in brief: as §6, with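 “CO2. AlamarBlue was added 5 h before the end and read as fluorescence (ex 544/em 590 nm).” for “CO2.”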

[12] = test system: MCF-10A; experiment: Cytotoxicity in human MCF10A cells at 10 uM after 24 to 48 hrs by alamarBlue assay; format: cell-based
Method in brief: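 MCF-10a cells were grown in DMEM/F12 with 5% horse serum, EGF, hydrocortisone, cholera toxin and insulin. They were treated at 1, 5, 10 or 20 μM for 48 h. Read-out was alamarBlue fluorescence, blank-subtracted and expressed as % of ethanol vehicle control. Mean of three independent experiments; unpaired two-tailed t-test.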

[13] = test system: MCF7; experiment: Induction of reactive oxygen species generation in human MCF7 cells assessed as decrease in cell viability at 1 to 20 uM in presence of N-acetyl cysteine after 48 hrs by alamarBlue assay; format: functional, cell-based; method in brief: as §1
[14] = test system: MCF7; experiment: Cell cycle arrest in human MCF7 cells assessed as G0/G1 phase accumulation at 20 uM after 48 hrs by propidium iodide staining based flow cytometry; format: functional; method in brief: as §4
[15] = test system: MCF7; experiment: Cell cycle arrest in human MCF7 cells assessed as G0/G1 phase accumulation at 20 uM after 24 hrs by propidium iodide staining based flow cytometry; format: functional; method in brief: as §4
[16] = test system: MCF7; experiment: Cell cycle arrest in human MCF7 cells assessed as G0/G1 phase accumulation at 10 uM after 48 hrs by propidium iodide staining based flow cytometry; format: functional; method in brief: as §4
[17] = test system: MCF7; experiment: Cell cycle arrest in human MCF7 cells assessed as G2/M phase accumulation at 5 uM after 24 hrs by propidium iodide staining based flow cytometry; format: functional; method in brief: as §4
[18] = test system: MCF7; experiment: Cell cycle arrest in human MCF7 cells assessed as G2/M phase accumulation at 10 uM after 24 hrs by propidium iodide staining based flow cytometry; format: functional; method in brief: as §4
[19] = test system: MCF7; experiment: Cell cycle arrest in human MCF7 cells assessed as G2/M phase accumulation at 5 uM after 48 hrs by propidium iodide staining based flow cytometry; format: functional; method in brief: as §4
[20] = test system: MCF7; experiment: Cell cycle arrest in human MCF7 cells assessed as G2/M phase accumulation at 10 uM after 48 hrs by propidium iodide staining based flow cytometry; format: functional; method in brief: as §4
[21] = test system: MCF7; experiment: Cell cycle arrest in human MCF7 cells assessed as sub G0/G1 phase accumulation at 10 uM after 48 hrs by propidium iodide staining based flow cytometry; format: functional; method in brief: as §4
[22] = test system: MCF7; experiment: Cell cycle arrest in human MCF7 cells assessed as sub G0/G1 phase accumulation at 20 uM after 48 hrs by propidium iodide staining based flow cytometry; format: functional; method in brief: as §4
[23] = test system: MCF7; experiment: Induction of apoptosis in human MCF7 cells assessed as downregulation of Mcl-1 expression at 10 uM after 72 hrs by Western blot method; format: functional, cell-based; method in brief: as §5
[24] = species on record: Bos taurus; experiment: Induction of bovine tubulin depolymerization at 25 uM measured every 30 secs for 60 mins by spectrophotometry
Method in brief: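 Purified tubulin plus GTP was incubated at 37 °C with test agent or 1% ethanol vehicle. Assembly was followed as absorbance (light scattering) at 340 nm every 30 s for 60 min. Mean of three experiments run in duplicate.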

[25] = species on record: Homo sapiens; experiment: Disruption of microtubule network in human MCF7 cells at 20 uM after 16 hrs by immunofluorescence analysis; format: cell-based; method in brief: as §2
[26] = test system: MCF7; experiment: Cytotoxicity against human MCF7 cells after 24 hrs by MTT assay; format: functional, cell-based; details: MCF7, 24 h
[27] = species on record: Homo sapiens; experiment: Induction of microtubule depolymerization in human MCF7 cells at 10 uM after 16 hrs by immunofluorescence analysis; format: cell-based; method in brief: as §2
[28] = species on record: Homo sapiens; experiment: Binding affinity to colchicine-binding site of beta tubulin in human MCF7 cells assessed as inhibition of formation of protein-N,N'-Ethylene-bis(iodoacetamide) adduct at 40 uM after 2 hrs by Western blot method; format: cell-based; method in brief: as §3
[29] = species on record: Homo sapiens; experiment: Binding affinity to colchicine-binding site of beta tubulin in human HT-29 cells assessed as inhibition of formation of protein-N,N'-Ethylene-bis(iodoacetamide) adduct at 40 uM after 2 hrs by Western blot method; format: cell-based; method in brief: as §3
[30] = test system: MCF7; experiment: Induction of reactive oxygen species generation in human MCF7 cells assessed as decrease in cell viability at 1 to 20 uM in presence of trolox after 48 hrs by alamarBlue assay; format: functional, cell-based; method in brief: as §1
[31] = species on record: Homo sapiens; experiment: Induction of tubulin depolymerization in human MCF7 cells at 5 to 20 uM after 4 hrs by Western blot method; format: cell-based
Method in brief: (§7)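 MCF-7 (1×10^6/well) or Jurkat cells were treated for 4 h with 1–20 μM or 0.1% ethanol. Cells were lysed in microtubule-preserving buffer (0.1 M PIPES pH 6.9, 2 M glycerol, 5 mM MgCl2, 2 mM EGTA, 0.5% Triton X-100, 4 μM paclitaxel) and centrifuged at 20,000g for 45 min. Soluble (supernatant) and polymer (pellet) fractions, 30 μg protein each, were immunoblotted for α-tubulin with a GAPDH loading control. Three experiments.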

[32] = species on record: Homo sapiens; experiment: Induction of tubulin depolymerization in human Jurkat cells at 5 to 20 uM after 4 hrs by Western blot method; format: cell-based; method in brief: as §7
[33] = species on record: Homo sapiens; experiment: Effect on tubulin polymerization in human MCF7 cells at 1; format: cell-based; method in brief: as §7
[34] = species on record: Homo sapiens; experiment: Effect on tubulin polymerization in human Jurkat cells at 1; format: cell-based; method in brief: as §7
[35] = test system: Jurkat; experiment: Cytotoxicity against human Jurkat cells after 24 hrs by MTT assay; format: functional, cell-based
[36] = test system: MCF7; experiment: Cell cycle arrest in human MCF7 cells assessed as G2/M phase accumulation at 20 uM after 24 hrs by propidium iodide staining based flow cytometry
[37] = test system: MCF7; experiment: Cell cycle arrest in human MCF7 cells assessed as G2/M phase accumulation at 20 uM after 48 hrs by propidium iodide staining based flow cytometry

For COc1cc(C(=O)/C=C/c2ccc(N(C)C)cc2)cc(OC)c1OC, the Activity [1] was “inactive”.

With COc1cc2c(c(OC)c1OC)-c1ccc(OC)c(=O)cc1[C@@H](NC(C)=O)CC2 the Activity [2] was “inactive”.

With COc1ccc(/C=C(\C)C(=O)c2cc(OC)c(OC)c(OC)c2)cc1O the Activity [1] was “inactive”.

In the case of COc1ccc(/C=C\c2cc(OC)c(OC)c(OC)c2)cc1O, the Activity [3] is reported as “Active”, the inhibition [4] is reported as “Active” and the inhibition [5] is reported as “Active”. The Activity [6] was “inactive” and the Activity [7] was “inactive”.

For COc1ccc(OC)c(C(=O)/C(C)=C/c2ccc(N(C)C)cc2)c1, the Activity [1] was “inactive”.

With COc1cc(/C=C/C(=O)N2CCC=CC2=O)cc(OC)c1OC [PIPLARTINE] the Activity [8] was 16%, the Activity [9] was “Active” and the IC50 [10] was 1.2 µM. For the same molecule, the IC50 [11] was 1.4 µM, the Activity [12] was 90% and the Activity [13] was “inactive”. The Activity [14] was 19%, the Activity [15] was 15% and the Activity [16] was 21%. For the same molecule, the Activity [17] was 13%, the Activity [18] was 16% and the Activity [19] was 6%. It also gave an Activity [20] of 15%, an Activity [21] of 4.3% and an Activity [22] of 4.9%. The Activity [23] was “Active”, the Activity [24] was “Active” and the Activity [25] was “Active”. The IC50 [26] was 8 µM, the Activity [27] was “Active” and the inhibition [28] was “inactive”. For the same molecule, the inhibition [29] was “inactive”, the Activity [30] was “Active” and the Activity [31] was “Active”. For the same molecule, the Activity [32] was “Active”, the Activity [33] was “inactive” and the Activity [34] was “inactive”. It also gave an IC50 [35] of 5 µM, an Activity [36] of 12% and an Activity [37] of 10%.
